≈ marks a conversion by molar mass, not a printed value.
Legend:
[1] = test system: HepG2; test: Induction of cell cycle arrest in human HepG2 cells assessed as accumulation at G2/M phase phase at 50 nM after 24 hrs by propidium iodide staining based flow cytometry (reference value: 11.2%); type: functional
[2] = test system: Rattus norvegicus; test: Systemic clearance in rat at 2.25 mg/kg, iv; type: ADME, organism-based; set-up: dose 2.25 mg/kg, route intravenous; details: in vivo
[3] = Antiproliferative activity against human A2780S cells assessed as inhibition of cell proliferation after 48 hrs by MTT assay; type: functional, cell-based; details: A2780, 48 h
In short: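 Cells grown in DMEM with 10% FBS, penicillin/streptomycin at 37 °C, 5% CO2. 1000 cells/well seeded, incubated overnight, then exposed to various doses for 48 h. MTT added for 4 h, formazan dissolved in DMSO, absorbance read at 590 nm. IC50 = concentration inhibiting proliferation by 50%, mean ± SEM of dose–response curves from at least three independent experiments.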

[4] = test system: MCF7; test: Resistance index, ratio of IC50 for adriamycin resistant human MCF7 cells to IC50 for parental human MCF7 cells; type: functional
[5] = Cmax in rat at 9 mg/kg, po; type: ADME, organism-based; set-up: dose 9 mg/kg, route oral; details: in vivo
In short: (§1)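 Rat pharmacokinetics; oral and intravenous dosing, with group sizes of 5, 5 and 4 rats. Parameters derived: systemic clearance, volume of distribution, area under the plasma concentration–time curve, maximum plasma concentration and percent oral bioavailability.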

[6] = Solubility in PBS solution by nephelometry; type: physicochemical
In short: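 Maximum soluble concentration in PBS, determined by nephelometry.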

[7] = Antiproliferative activity against mouse C26 cells assessed as inhibition of cell proliferation after 48 hrs by MTT assay; type: functional, cell-based; details: C26, 48 h
In short: (§2)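 Cells grown at 37 °C in humidified 5% CO2. K562, C26 and HCT lines in RPMI-1640; other lines in DMEM; both media with 10% FBS, penicillin and streptomycin. 1000 cells/well seeded, incubated overnight, then compound at various doses for 48 h. MTT added for 4 h, formazan dissolved in DMSO, absorbance read at 590 nm. IC50 from dose–response curves, mean ± SEM of at least three independent experiments.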

[8] = Antiproliferative activity against human HCT15 cells assessed as inhibition of cell proliferation after 48 hrs by MTT assay; type: functional, cell-based; details: HCT-15, 48 h; in short: as §2
[9] = test system: HepG2; test: Induction of apoptosis in human HepG2 cells assessed as late apoptotic cells at 50 nM after 24 hrs by annexin-V-FITC and propidium iodide staining based flow cytometry (reference value: 1.03%); type: functional
In short: (§3)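 HepG2 cells treated with 50, 100 or 200 nM compound or DMSO vehicle for 24 or 48 h at 37 °C. Labeled with annexin-V-FITC and PI and analyzed by flow cytometry. Cells classified as early apoptotic (annexin-V+/PI−), late apoptotic (annexin-V+/PI+) or necrotic (annexin-V−/PI+).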

[10] = Antiproliferative activity against human HCT8 cells assessed as inhibition of cell proliferation after 48 hrs by MTT assay; type: functional, cell-based; details: HCT-8, 48 h; in short: as §2
[11] = test system: HepG2; test: Antiproliferative activity against human HepG2 cells assessed as inhibition of cell proliferation after 48 hrs by MTT assay; type: functional, cell-based; details: hepg2; in short: as §2
[12] = test system: HepG2; test: Induction of cell cycle arrest in human HepG2 cells assessed as accumulation at S phase phase at 200 nM after 24 hrs by propidium iodide staining based flow cytometry (reference value: 30.6%); type: functional
[13] = test system: HepG2; test: Induction of apoptosis in human HepG2 cells assessed as early apoptotic cells at 200 nM after 48 hrs by annexin-V-FITC and propidium iodide staining based flow cytometry (reference value: 3.63%); type: functional; in short: as §3
[14] = test system: HepG2; test: Induction of cell cycle arrest in human HepG2 cells assessed as accumulation at G2/M phase phase at 100 nM after 24 hrs by propidium iodide staining based flow cytometry (reference value: 11.2%); type: functional
[15] = test system: NCI-H358; test: Antiproliferative activity against human NCI-H358 cells assessed as inhibition of cell proliferation after 48 hrs by MTT assay; type: functional, cell-based; details: NCI-H358, 48 h; in short: as §2
[16] = test system: HepG2; test: Induction of cell cycle arrest in human HepG2 cells assessed as accumulation at G0/G1 phase at 200 nM after 24 hrs by propidium iodide staining based flow cytometry (reference value: 58.2%); type: functional
[17] = test system: A2780; test: Resistance index, ratio of IC50 for taxol resistant human […] cells to IC50 for parental human […] cells; type: functional
[18] = Antiproliferative activity against cisplatin resistant human […] cells assessed as inhibition of cell proliferation after 48 hrs by MTT assay; type: functional, cell-based; details: A2780cisR; in short: as §2
[19] = test system: HUVEC; test: Cytotoxicity in HUVECs after 48 hrs by MTT assay; type: cell-based; details: Homo sapiens
In short: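 HUVEC proliferation measured by MTT after 48 h exposure. IC50 derived from the dose–response.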

[20] = test system: A2780cisR; test: Resistance index, ratio of IC50 for cisplatin resistant human […] cells to IC50 for parental human […] cells; type: functional
[21] = Cmax in rat at 2.25 mg/kg, iv; type: ADME, organism-based; set-up: dose 2.25 mg/kg, route intravenous; details: in vivo; in short: as §1
[22] = test system: HepG2; test: Induction of apoptosis in human HepG2 cells assessed as early apoptotic cells at 100 nM after 24 hrs by annexin-V-FITC and propidium iodide staining based flow cytometry (reference value: 3.63%); type: functional; in short: as §3
[23] = test system: HepG2; test: Induction of cell cycle arrest in human HepG2 cells assessed as accumulation at S phase phase at 100 nM after 24 hrs by propidium iodide staining based flow cytometry (reference value: 30.6%); type: functional
[24] = Antiproliferative activity against adriamycin resistant human MCF7/ADR cells assessed as inhibition of cell proliferation after 48 hrs by MTT assay; type: functional, cell-based; details: NCI/ADR-RES; in short: as §2
[25] = test system: HepG2; test: Induction of apoptosis in human HepG2 cells assessed as late apoptotic cells at 100 nM after 48 hrs by annexin-V-FITC and propidium iodide staining based flow cytometry (reference value: 1.03%); type: functional; in short: as §3
[26] = test system: HepG2; test: Induction of cell cycle arrest in human HepG2 cells assessed as accumulation at G0/G1 phase at 100 nM after 24 hrs by propidium iodide staining based flow cytometry (reference value: 58.2%); type: functional
[27] = test system: HepG2; test: Induction of apoptosis in human HepG2 cells assessed as early apoptotic cells at 200 nM after 24 hrs by annexin-V-FITC and propidium iodide staining based flow cytometry (reference value: 3.63%); type: functional; in short: as §3
[28] = test system: HepG2; test: Induction of apoptosis in human HepG2 cells assessed as viable cells at 100 nM after 48 hrs by annexin-V-FITC and propidium iodide staining based flow cytometry (reference value: 93.2%); type: functional; details: HepG2, 48 h, read-out: Activity
[29] = test system: MCF7; test: Antiproliferative activity against human MCF7 cells assessed as inhibition of cell proliferation after 48 hrs by MTT assay; type: functional, cell-based; details: MCF7, 48 h; in short: as §2
[30] = Volume of distribution at steady state in rat at 2.25 mg/kg, iv; type: ADME, organism-based; set-up: dose 2.25 mg/kg, route intravenous; details: in vivo, read-out: Vdss
[31] = test system: HepG2; test: Induction of apoptosis in human HepG2 cells assessed as early apoptotic cells at 50 nM after 24 hrs by annexin-V-FITC and propidium iodide staining based flow cytometry (reference value: 3.63%); type: functional; in short: as §3
[32] = test system: AGS; test: Antiproliferative activity against human AGS cells assessed as inhibition of cell proliferation after 48 hrs by MTT assay; type: functional, cell-based; in short: as §2

COc1ccc(/C=C/C(=O)c2ccc(OC)c3c2OC(C)(C)C=C3)cc1N
Activity [1]: 19.5% | CL [2]: 20 mL/min/kg | IC50 [3]: 0.02 µM | Ratio IC50 [4]: 1.6 | Cmax [5]: 519 ng/mL | solubility kinetic [6]: 8 µg/mL (≈ 21.9 µM) | IC50 [7]: 0.026 µM | IC50 [8]: 0.019 µM | Activity [9]: 4.28% | IC50 [10]: 0.016 µM | IC50 [11]: 0.008 µM | Activity [12]: 19.1% | Activity [13]: 20.14% | Activity [14]: 37.4% | IC50 [15]: 0.012 µM | Activity [16]: 37.6% | Ratio IC50 [17]: 4.2 | IC50 [18]: 0.014 µM | IC50 [19]: 0.45 µM | Ratio IC50 [20]: 0.7 | Cmax [21]: 2940 ng/mL | Activity [22]: 9.65% | Activity [23]: 27.8% | IC50 [24]: 0.017 µM | Activity [25]: 29.45% | Activity [26]: 34.8% | Activity [27]: 11.45% | viability at 0.1 µM [28]: 48.8% | IC50 [29]: 0.027 µM | Vd [30]: 21 L/kg | Activity [31]: 2.21% | IC50 [32]: 0.01 µM

From ChEMBL document CHEMBL3351994, “Synthesis and biological evaluation of novel millepachine derivatives as a new class of tubulin polymerization inhibitors” (J Med Chem, 2014)
